Measured values reported in ChEMBL document CHEMBL1811821, “Cystic fibrosis: a new target for 4-Imidazo[2,1-b]thiazole-1,4-dihydropyridines” (J Med Chem, 2011).
Calls of active or inactive are those of the source. No cut-off for these calls is given here.

Experiments:
[1] = system: Cystic fibrosis transmembrane conductance regulator (Homo sapiens), P13569 [F508del]; experiment: Activity at CFTR F508 deletion mutant expressed in forskolin-stimulated FRT cells assessed as maximal increase in iodine influx measured as YFP quenching rate after 24 hrs by fluorescence assay; assay type: cell-based
Summary of the method: (§1)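 ΔF508-CFTR and halide-sensitive YFP coexpressed in FRT cells, held at 27 °C for 24 h for rescue, then stimulated 30–40 min with 20 μM forskolin with or without compound at 0.2, 2 and 20 μM. Fluorescence read before and after I– addition (100 mM final). Normalized decay fitted exponentially for maximal quenching rate; dose–response fitted with Hill equation for potency and maximal effect. Three independent determinations.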

[2] = Negative ionotropic activity against potassium-induced contraction in guinea pig left atrium assessed as […] at 5 X 10^-7 M relative to control; assay type: functional; details: Cavia porcellus, Cardiac atrium
Summary of the method: (§2)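 Isolated guinea pig left atrium paced at 1 Hz. Drugs added cumulatively. Negative inotropic effect expressed as percent change from control, n = 5–6. […] Student's t-test against control at each concentration, P < 0.05. Mean ± SEM.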

[3] = Binding affinity to CFTR F508 deletion mutant expressed in forskolin-stimulated FRT cells assessed as increase in iodine influx measured as YFP quenching rate after 24 hrs by fluorescence assay; assay type: cell-based; summary of the method: as §1
[4] = Negative ionotropic activity against potassium-induced contraction in guinea pig left atrium assessed as decrease in developed tension; details: Cavia porcellus, Cardiac atrium
[5] = Negative ionotropic activity in potassium depolarized guinea pig longitudinal smooth muscle assessed as inhibition of calcium-induced contraction; assay type: functional, Cavia porcellus
Aorta [6] = experiment: Vasorelaxant activity in potassium depolarized guinea pig aortic strip assessed as inhibition of calcium-induced contraction at 10^-5 M; assay type: functional; details: Cavia porcellus
Summary of the method: (§3)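 Guinea pig aortic strips depolarized with 80 mM K+, with cumulative drug addition. Relaxation given as mean ± SEM. […] Student's t-test against control, P < 0.05.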

[7] = Bronchodilatory activity in guinea pig trachea assessed as inhibition of carbachol-induced contraction at 10^-5 M; assay type: functional; details: Cavia porcellus
Cavia porcellus [8] = organism: Cavia porcellus; experiment: Negative ionotropic activity in potassium depolarized guinea pig longitudinal smooth muscle assessed as inhibition of calcium-induced contraction at 10^-5 M; assay type: functional
[9] = Negative chronotropic activity against potassium-induced contraction in guinea pig right atrium assessed as decrease atrial rate at 10^-5 M relative to control; assay type: functional; details: Cavia porcellus, Cardiac atrium
Summary of the method: (§4)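 Spontaneously beating isolated guinea pig right atrium, pretreatment rate 165–190 beats/min. Drugs added cumulatively. Decrease in atrial rate expressed as percent change from control, n = 7–8. […] Control versus treated tested at each concentration by Student's t-test, P < 0.05. Mean ± SEM.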

[10] = Ratio IC50 for nifedipine to compound for bronchodilatory activity in guinea pig trachea assessed as carbachol-induced contraction; assay type: functional, Cavia porcellus
[11] = system: Cystic fibrosis transmembrane conductance regulator (Homo sapiens), P13569 [F508del]; experiment: Activity at CFTR F508 deletion mutant expressed in forskolin-stimulated FRT cells assessed as maximal increase in iodine influx measured as YFP quenching rate after 24 hrs by fluorescence assay relative to nifedipine; assay type: cell-based; summary of the method: as §1
[12] = Bronchodilatory activity in guinea pig trachea assessed as inhibition of carbachol-induced contraction; assay type: functional, tissue-based, Cavia porcellus
[13] = Negative chronotropic activity against potassium-induced contraction in guinea pig right atrium assessed as decrease atrial rate at 10^-4 M relative to control; assay type: functional; details: Cavia porcellus, Cardiac atrium; summary of the method: as §4
Aorta [14] = experiment: Vasorelaxant activity in potassium depolarized guinea pig aortic strip assessed as inhibition of calcium-induced contraction at 5 X 10^-5 M; assay type: functional; details: Cavia porcellus; summary of the method: as §3
[15] = Negative ionotropic activity against potassium-induced contraction in guinea pig left atrium assessed as […] at 5 X 10^-6 M relative to control; assay type: functional; details: Cavia porcellus, Cardiac atrium; summary of the method: as §2
Cavia porcellus [16] = organism: Cavia porcellus; experiment: Negative ionotropic activity in potassium depolarized guinea pig longitudinal smooth muscle assessed as inhibition of calcium-induced contraction at 5 X 10^-5 M; assay type: functional
[17] = Negative chronotropic activity against potassium-induced contraction in guinea pig right atrium assessed as decrease atrial rate; assay type: functional, tissue-based; details: Cavia porcellus, Cardiac atrium; summary of the method: as §4
[18] = system: Cystic fibrosis transmembrane conductance regulator (Homo sapiens), P13569 [F508del]; experiment: Activity at CFTR F508 deletion mutant expressed in forskolin-stimulated FRT cells assessed as maximal increase in iodine influx measured as YFP quenching rate at 0.2 uM after 24 hrs by fluorescence assay; assay type: cell-based; summary of the method: as §1
Aorta [19] = experiment: Vasorelaxant activity in potassium depolarized guinea pig aortic strip assessed as inhibition of calcium-induced contraction at 10^-4 M; assay type: functional; details: Cavia porcellus; summary of the method: as §3
[20] = Negative ionotropic activity against potassium-induced contraction in guinea pig left atrium assessed as […] at 5 X 10^-5 M relative to control; assay type: functional; details: Cavia porcellus, Cardiac atrium; summary of the method: as §2
Cavia porcellus [21] = organism: Cavia porcellus; experiment: Negative ionotropic activity in potassium depolarized guinea pig longitudinal smooth muscle assessed as inhibition of calcium-induced contraction at 10^-6 M; assay type: functional
[22] = Ratio EC50 for negative chronotropic activity against potassium-induced contraction in guinea pig right atrium to EC50 for negative […] activity against potassium-induced contraction in guinea pig left atrium; assay type: functional, Cavia porcellus, Cardiac atrium
[23] = Negative chronotropic activity against potassium-induced contraction in guinea pig right atrium assessed as decrease atrial rate at 5 X 10^-7 M relative to control; assay type: functional; details: Cavia porcellus, Cardiac atrium; summary of the method: as §4
Cavia porcellus [24] = organism: Cavia porcellus; experiment: […] activity in potassium depolarized guinea pig longitudinal smooth muscle assessed as inhibition of calcium-induced contraction at 5 X 10^-9 M; assay type: functional
[25] = Negative ionotropic activity against potassium-induced contraction in guinea pig left atrium assessed as […] at 10^-7 M relative to control; assay type: functional; details: Cavia porcellus, Cardiac atrium; summary of the method: as §2
Cavia porcellus [26] = organism: Cavia porcellus; experiment: Negative ionotropic activity in potassium depolarized guinea pig longitudinal smooth muscle assessed as inhibition of calcium-induced contraction at 3 X 10^-7 M; assay type: functional
[27] = Negative ionotropic activity against potassium-induced contraction in guinea pig left atrium assessed as […] at 10^-5 M relative to control; assay type: functional; details: Cavia porcellus, Cardiac atrium; summary of the method: as §2
[28] = Negative chronotropic activity against potassium-induced contraction in guinea pig right atrium assessed as decrease atrial rate at 10^-7 M relative to control; assay type: functional; details: Cavia porcellus, Cardiac atrium
Summary of the method: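 Isolated spontaneously beating guinea pig right atrium with pretreatment heart rate of 165–190 beats/min. Compound was added cumulatively. Atrial rate decrease at the stated concentration is given as percent change from control, mean ± SEM, n = 7–8. Control versus treated values at each concentration were compared by Student's t-test at P < 0.05.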

Aorta [29] = experiment: Vasorelaxant activity in potassium depolarized guinea pig aortic strip assessed as inhibition of calcium-induced contraction; assay type: functional, tissue-based; details: Cavia porcellus; summary of the method: as §3
Aorta [30] = experiment: Vasorelaxant activity in potassium depolarized guinea pig aortic strip assessed as inhibition of calcium-induced contraction at 10^-6 M; assay type: functional; details: Cavia porcellus; summary of the method: as §3
[31] = Bronchodilatory activity in guinea pig trachea assessed as inhibition of carbachol-induced contraction at 10^-4 M; assay type: functional; details: Cavia porcellus
[32] = Negative chronotropic activity against potassium-induced contraction in guinea pig right atrium assessed as decrease atrial rate at 10^-6 M relative to control; assay type: functional; details: Cavia porcellus, Cardiac atrium; summary of the method: as §4
Cavia porcellus [33] = organism: Cavia porcellus; experiment: Negative ionotropic activity in potassium depolarized guinea pig longitudinal smooth muscle assessed as inhibition of calcium-induced contraction at 10^-7 M; assay type: functional
[34] = Negative ionotropic activity against potassium-induced contraction in guinea pig left atrium assessed as […] at 10^-4 M relative to control; assay type: functional; details: Cavia porcellus, Cardiac atrium; summary of the method: as §2
[35] = Ratio EC50 for nifedipine to compound for negative […] activity against potassium-induced contraction in left atrium of guinea pig; assay type: functional, Cavia porcellus, Cardiac atrium
Aorta [36] = experiment: Vasorelaxant activity in potassium depolarized guinea pig aortic strip assessed as inhibition of calcium-induced contraction at 5 X 10^-7 M; assay type: functional; details: Cavia porcellus; summary of the method: as §3
Cavia porcellus [37] = organism: Cavia porcellus; experiment: Negative ionotropic activity in potassium depolarized guinea pig longitudinal smooth muscle assessed as inhibition of calcium-induced contraction at 10^-8 M; assay type: functional
Cavia porcellus [38] = organism: Cavia porcellus; experiment: Negative ionotropic activity in potassium depolarized guinea pig longitudinal smooth muscle assessed as inhibition of calcium-induced contraction at 5 X 10^-7 M; assay type: functional
[39] = Bronchodilatory activity in guinea pig trachea assessed as inhibition of carbachol-induced contraction at 10^-7 M; assay type: functional; details: Cavia porcellus

Cystic fibrosis transmembrane conductance regulator (Homo sapiens), P13569 [F508del], sequence (P13569 as listed by the source): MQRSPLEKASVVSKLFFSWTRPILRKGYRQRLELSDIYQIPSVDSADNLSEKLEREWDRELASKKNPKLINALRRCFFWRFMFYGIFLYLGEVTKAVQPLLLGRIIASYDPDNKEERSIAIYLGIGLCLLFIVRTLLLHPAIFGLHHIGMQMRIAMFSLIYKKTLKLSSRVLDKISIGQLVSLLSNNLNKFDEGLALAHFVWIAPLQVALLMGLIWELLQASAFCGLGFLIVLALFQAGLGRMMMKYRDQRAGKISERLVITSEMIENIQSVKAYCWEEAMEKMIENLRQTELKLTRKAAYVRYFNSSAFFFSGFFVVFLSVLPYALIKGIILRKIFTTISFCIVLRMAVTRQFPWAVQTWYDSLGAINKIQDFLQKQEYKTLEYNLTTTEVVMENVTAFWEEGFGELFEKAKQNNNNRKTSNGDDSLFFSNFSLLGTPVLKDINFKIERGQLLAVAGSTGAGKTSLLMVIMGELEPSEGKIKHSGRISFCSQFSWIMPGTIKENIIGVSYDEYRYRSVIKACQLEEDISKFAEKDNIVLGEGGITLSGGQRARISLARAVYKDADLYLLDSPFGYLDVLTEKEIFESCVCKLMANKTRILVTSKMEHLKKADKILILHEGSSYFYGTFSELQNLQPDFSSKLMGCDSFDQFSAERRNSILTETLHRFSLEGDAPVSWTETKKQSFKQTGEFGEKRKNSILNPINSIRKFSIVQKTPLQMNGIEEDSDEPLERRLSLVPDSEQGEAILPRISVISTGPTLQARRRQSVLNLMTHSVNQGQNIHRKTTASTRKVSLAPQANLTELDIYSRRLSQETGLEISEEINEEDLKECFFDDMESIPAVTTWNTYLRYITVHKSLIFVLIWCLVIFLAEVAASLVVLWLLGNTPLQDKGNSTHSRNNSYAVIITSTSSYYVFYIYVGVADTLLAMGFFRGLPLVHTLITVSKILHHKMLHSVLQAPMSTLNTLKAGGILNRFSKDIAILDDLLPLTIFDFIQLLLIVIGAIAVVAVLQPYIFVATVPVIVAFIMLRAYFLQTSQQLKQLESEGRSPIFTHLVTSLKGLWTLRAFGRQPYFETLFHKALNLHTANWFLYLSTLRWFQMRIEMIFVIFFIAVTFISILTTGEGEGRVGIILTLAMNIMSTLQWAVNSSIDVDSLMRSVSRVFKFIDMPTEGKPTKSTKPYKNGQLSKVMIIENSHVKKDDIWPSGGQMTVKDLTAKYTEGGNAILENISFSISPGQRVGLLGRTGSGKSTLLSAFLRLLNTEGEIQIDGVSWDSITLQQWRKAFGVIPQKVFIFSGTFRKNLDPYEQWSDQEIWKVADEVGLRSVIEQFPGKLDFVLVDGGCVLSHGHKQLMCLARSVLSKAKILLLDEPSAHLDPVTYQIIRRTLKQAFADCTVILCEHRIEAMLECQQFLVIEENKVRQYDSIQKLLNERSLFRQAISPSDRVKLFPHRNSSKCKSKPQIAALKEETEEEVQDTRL

| SMILES | Emax [1] | Kd [3] | EC50 [4] | IC50 [5] | inhibition at 10 µM [7] | IC50 [12] | EC50 [17] | Activity [18] | inhibition at 100 µM (Aorta [19]) | other results |
| --- | --- | --- | --- | --- | --- | --- | --- | --- | --- | --- |
| C=CCOC(=O)C1=C(C)NC(C)=C(C(=O)OCC=C)C1c1ccc(C(C)(C)C)cc1 | 56 ms-1 | 170 nM | 2.2 nM | 1850 nM | 68% | 0.59 nM |  |  |  | inhibition at 0.5 µM [2]: 71%; inhibition at 10 µM (Aorta [6]): 12%; inhibition (Cavia porcellus [8]): 52%; inhibition at 10 µM [9]: 5%; Ratio IC50 [10]: 163; Ratio [11]: 17 |
| O=c1c(-c2ccc(O)cc2)coc2cc(O)cc(O)c12 [GENISTEIN] | 61 ms-1 |  | 28 nM | 9950 nM | 14% |  | 44.5 µM |  |  | inhibition at 100 µM [13]: 68%; inhibition at 50 µM (Aorta [14]): 22%; inhibition at 5 µM [15]: 71%; inhibition (Cavia porcellus [16]): 84% |
| C=CCOC(=O)C1=C(C)NC(C)=C(C(=O)OCC=C)C1c1c(-c2ccc(C(F)(F)F)cc2)nc2sc(C)c(C)n12 | 42 ms-1 | 320 nM | 270 nM | 460 nM |  |  | 8.96 µM | inactive | 32% | inhibition at 10 µM [9]: 52%; inhibition at 50 µM [20]: 93%; inhibition (Cavia porcellus [21]): 72%; Ratio EC50 [22]: 33 |
| CCOC(=O)C1=C(C)NC(C)=C(C(=O)OCC)C1c1c(-c2ccc(C(F)(F)F)cc2)nc2sccn12 | 42 ms-1 | 180 nM | 33 nM | 0.88 nM | 57% | 130 nM | 0.15 µM | inactive | 6% | inhibition at 0.5 µM [23]: 64%; inhibition (Cavia porcellus [24]): 83%; inhibition at 0.1 µM [25]: 90% |
| COC(=O)C1=C(C)NC(C)=C(C(=O)OC)C1c1c(C(F)(F)F)nc2sccn12 | 60 ms-1 | 28300 nM |  | 210 nM |  |  |  | inactive |  | inhibition (Cavia porcellus [26]): 70% |
| COC(=O)C1=C(C)NC(C)=C(C(=O)OC)C1c1ccccc1[N+](=O)[O-] [NIFEDIPINE] | 58 ms-1 | 2900 nM | 260 nM |  | 62% | 96 nM | 0.039 µM |  |  | inhibition (Cavia porcellus [24]): 70%; inhibition at 10 µM [27]: 97%; inhibition at 0.1 µM [28]: 85%; IC50 (Aorta [29]): 9 nM; inhibition at 1 µM (Aorta [30]): 82% |
| CCOC(=O)C1=C(C)NC(C)=C(C(=O)OCC)C1c1c(C(F)(F)F)nc2sccn12 | 60 ms-1 | 19400 nM | 1070 nM | 14 nM |  | 1110 nM |  | inactive | 48% | inhibition at 100 µM [31]: 77%; inhibition at 1 µM [32]: 40%; inhibition (Cavia porcellus [33]): 90%; inhibition at 100 µM [34]: 93% |
| COC(=O)C1=C(C)NC(C)=C(C(=O)OC)C1c1c(-c2ccc(C(F)(F)F)cc2)nc2sccn12 | 64 ms-1 | 3200 nM | 120 nM | 4.6 nM | 67% | 61 nM |  | inactive |  | Ratio EC50 [35]: 2.6; inhibition at 10 µM [27]: 96%; inhibition at 0.5 µM (Aorta [36]): 36%; inhibition at 0.1 µM [28]: 33%; inhibition (Cavia porcellus [37]): 69% |
| COC(=O)C1=C(C)NC(C)=C(C(=O)OC)C1c1c(-c2ccc(OC(F)(F)F)cc2)nc2sccn12 | 64 ms-1 | 3500 nM | 2330 nM | 3.3 nM | 26% |  |  | inactive |  | inhibition at 100 µM [13]: 33%; inhibition (Cavia porcellus [37]): 73%; IC50 (Aorta [29]): 16 nM; inhibition at 100 µM [34]: 89%; inhibition at 1 µM (Aorta [30]): 60% |
| COC(=O)C1=C(C)NC(C)=C(C(=O)OC)C1c1c(-c2cccc(C(F)(F)F)c2)nc2sccn12 | 65 ms-1 | 2800 nM |  | 36 nM |  |  |  | inactive |  | inhibition (Cavia porcellus [38]): 96%; Ratio EC50 [22]: 12; inhibition at 0.1 µM [39]: 19% |
